11 compounds from ChEMBL document CHEMBL1133655, “Preparation and biological activity of amino acid and peptide conjugates of antitumor hydroxymethylacylfulvene” (J Med Chem, 2000) can be followed below.

Peptide text beside a SMILES is read from it. * marks the point of attachment. X1 = CC1=C(C*)C2=C(C)C3(CC3)[C@@](C)(O)C(=O)C2=C1

This assay can be described thus: Concentration required for 50% toxicity in metastatic lung carcinoma (MV522) cells. The conditions noted are these: Homo sapiens. The method in brief: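 Compounds held as 1 mg/mL DMSO stock, diluted in 20% DMSO/phosphate-buffered saline just before addition to MV 522 cultures; controls got equal DMSO/PBS. After 48 h incubation, cells were washed, stained with trypan blue and counted. Counts were reported as corresponding closely with colony-forming assay values.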
The IC50 is the concentration at which inhibition is half-maximal. Low values mean greater potency, high ones weaker potency. `CC1=C(CSCC[C@H](N)C(=O)O)C2=C(C)C3(CC3)[C@@](C)(O)C(=O)C2=C1` registered an IC50 of more than 50 µM.
In the case of `CC1=C(CSCC(N)C(=O)O)C2=C(C)C3(CC3)[C@@](C)(O)C(=O)C2=C1` (stereo partly specified), the IC50 amounted to 29.2 µM.
With `CC1=C(CSCC(NC(=O)CCC(N)C(=O)O)C(=O)NCC(=O)O)C2=C(C)C3(CC3)[C@@](C)(O)C(=O)C2=C1` (stereo partly specified), half-maximal inhibition (IC50) was put at 15.5 µM.
In the case of `CC(=O)NC(CSCC1=C(C)C=C2C(=O)[C@](C)(O)C3(CC3)C(C)=C21)C(=O)N[C@@H](C)c1ccccc1` (stereo partly specified), the IC50 came to 2.5 µM.
`CC1=C2C(=C[C@@](C)(CO)C2O)C(=O)[C@](C)(O)C12CC2` (stereo partly specified) had an IC50 of 0.073 µM.
Compound `CC(=O)N[C@@H](CSCC1=C(C)C=C2C(=O)[C@](C)(O)C3(CC3)C(C)=C21)C(=O)N[C@@H](Cc1ccccc1)C(=O)NCC(=O)N[C@@H](CC(C)C)C(=O)O` (Ac-C(X1)FGL-OH) displayed an IC50 of 37.2 µM.
In the case of `CC(=O)N[C@@H](CSCC1=C(C)C=C2C(=O)[C@](C)(O)C3(CC3)C(C)=C21)C(=O)N[C@@H](CC(C)C)C(=O)NCC(=O)N[C@@H](Cc1ccccc1)C(=O)O` (Ac-C(X1)LGF-OH) it was 28.2 µM.
Regarding `CC(=O)N[C@@H](CSCC1=C(C)C=C2C(=O)[C@](C)(O)C3(CC3)C(C)=C21)C(=O)N[C@@H](CC(C)C)C(=O)N[C@@H](CC(C)C)C(=O)N[C@@H](Cc1ccccc1)C(=O)O` (Ac-C(X1)LLF-OH), the IC50 was more than 40 µM.
The result for `CC(=O)N[C@@H](CSCC1=C(C)C=C2C(=O)[C@](C)(O)C3(CC3)C(C)=C21)C(=O)N[C@@H](CC(C)C)C(=O)N[C@@H](CC(C)C)C(=O)N[C@@H](CC(C)C)C(=O)O` (Ac-C(X1)LLL-OH) reads 24.7 µM; that for `CC1=CC2=C(C)C3(CC3)[C@@](C)(O)C(=O)C2=C1` [ACYLFULVENE], 0.35 µM.
`CC1=C(CO)C2=C(C)C3(CC3)[C@@](C)(O)C(=O)C2=C1` [IROFULVEN] had an IC50 of 0.004 µM.
